# From PubChem BioAssay
# N-glyco inh – increase of ERlucT glycosylation luciferase signal, primary screen, N-linked glycosylation inhibitor project, D54 ERlucT cells, luminescence, set 2 | D54 ERlucT glycosylation luciferase reporter, 24 h; percent of 100 nM tunicamycin response | reporter increase, % at 12.5 µM | 360,000 compounds, 0.23% hits | AID 588692, 2011;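 active = mean luciferase reporter signal, scaled so untreated is 0 and the glycosylation-blocking control 100, at or above a set limit in every replicate; inconclusive = mean reaches the limit but not every replicate does; inactive = mean below the limit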;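 note: luciferase carries N-glycosylation sites so blocking glycosylation raises the light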
# Rtt109 HAT inh – inhibitors of C. albicans Rtt109/Vps75 HAT, primary screen, biochemical, ThioGlo CoA-SH fluorescence, plate reader. Histone acetyltransferase RTT109 (Candida albicans (strain SC5314 / ATCC MYA-2876)), …. purified Rtt109/Vps75, 4 h. inhibition, % at 34.9 µM. 330,000 compounds, 0.16% hits. AID 540336, 2011;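 active = inhibition of at least 50% in every replicate; inconclusive = best replicate reaches 50% inhibition but some replicates fall short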
# SR-BI DiI-HDL act – activators of SR-BI mediated DiI-HDL uptake, primary screen, ldlA[mSR-BI] CHO cells, DiI fluorescence; activation, % at 12.5 µM; 3 h; 100 = double the neutral-control signal; 320,000 compounds, 0.096% hits;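 active = mean replicate activation of at least 60% and every replicate at or above 60%; inconclusive = mean or all-replicate condition met, but not both; inactive = mean below 60% and not all replicates reaching 60%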
#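 Test system: SR-BI-overexpressing, LDLR-lacking CHO cells; Medium: Ham's F12 with 0.5% BSA, HEPES 25 mM, pH 7.4; Schedule: 3 h, 37 °C; Technique: bottom-read fluorescence, 550/595 nm.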
# Env fusion inh – inhibitors of HIV-1 Env-driven cell-cell fusion, primary screen, HeLa-JRFL effector, CEM21 target cells, luciferase; inhibition, % at 12.3 µM; 360,000 compounds, 1.1% hits; AID 651610, 2012;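 active = mean replicate inhibition score of at least 50 and every replicate individually at or above 50; inconclusive = only one of the two criteria met; inactive = mean below 50 and not all replicates reaching 50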
# SR-BI DiI inh – inhibitors of SR-BI mediated HDL lipid uptake, primary screen, ldlA[mSR-BI] cells, fluorescence, single point; Scavenger receptor class B member 1 (Mus musculus), Q61009; ldlA[mSR-BI] CHO cells, DiI-HDL uptake fluorescence, 3 h; inhibition, % at 12.5 µM; 320,000 compounds, 0.96% hits; AID 488896, 2010;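 active = mean replicate inhibition of at least 70% and a set share of replicates each scoring 70 or more; inconclusive = meets just one of the two criteria; inactive = fails both criteria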
# Target sequence (Q61009 whole entry, looked up): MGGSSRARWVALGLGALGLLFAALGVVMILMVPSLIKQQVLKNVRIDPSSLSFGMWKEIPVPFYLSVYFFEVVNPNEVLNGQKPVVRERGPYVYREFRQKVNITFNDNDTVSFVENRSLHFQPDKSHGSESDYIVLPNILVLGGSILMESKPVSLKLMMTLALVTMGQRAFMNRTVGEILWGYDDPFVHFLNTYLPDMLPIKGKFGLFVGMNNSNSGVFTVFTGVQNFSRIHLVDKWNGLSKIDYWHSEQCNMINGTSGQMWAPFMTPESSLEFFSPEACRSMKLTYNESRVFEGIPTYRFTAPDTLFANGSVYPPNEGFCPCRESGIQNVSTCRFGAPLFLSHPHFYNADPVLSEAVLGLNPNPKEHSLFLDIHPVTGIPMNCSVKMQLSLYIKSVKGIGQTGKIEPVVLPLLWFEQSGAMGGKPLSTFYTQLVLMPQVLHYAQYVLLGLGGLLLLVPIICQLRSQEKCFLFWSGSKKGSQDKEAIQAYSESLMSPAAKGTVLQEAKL
# PglD DTNB – C. jejuni PglD acetyltransferase inhibitors, primary screen, biochemical, DTNB colorimetric, single point; UDP-N-acetylbacillosamine N-acetyltransferase PglD (Campylobacter jejuni); purified PglD enzyme, DTNB colorimetric CoA detection; inhibition, % at 12.5 µM; 360,000 compounds, 0.098% hits; AID 602405, 2012; in the data active = inhibition above about 16%, passing the limit was not always enough; inconclusive = no clear call, values can overlap the other calls
# Hits are given with their value; – = inactive; ? = inconclusive; · = not tested or not shown; ! = not active in a repeat; [ ] = remark or other dose. An excerpt weighted towards active compounds, which were near 1.9% of everything screened.
SMILES,N-glyco inh,Rtt109 HAT inh,SR-BI DiI-HDL act,Env fusion inh,SR-BI DiI inh,PglD DTNB
CCN(CC(=O)NCc1ccc(F)cc1)C(=O)/C=C/c1ccc(S(=O)(=O)N(CC)CC)cc1,–,–,–,–,76,–
Cc1ccccc1S(=O)(=O)NCC[C@@H]1CC[C@H](NS(=O)(=O)c2ccccc2C)[C@H](CO)O1,·,·,·,–,·,–
Cc1ccc(S(=O)(=O)N/N=C\C=C\c2ccccc2)cc1,–,51,–,·,–,·
O=C(N[C@H]1CC[C@H](CCNS(=O)(=O)c2ccccc2Cl)O[C@H]1CO)c1ccc(F)cc1,·,·,·,–,·,–
CCc1ccc(/C(C)=N/Nc2cc(Cl)nc(C)n2)cc1,–,–,–,·,78.6,–
COc1ccc(-c2cc(C(=O)Nc3ccc(O)cc3)c3ccccc3n2)cc1OC,–,–,–,–,81,–
COCC(=O)N(C)C[C@@H]1Oc2ncc(-c3ccccc3F)cc2C(=O)N([C@H](C)CO)C[C@H]1C,·,·,·,–,·,–
CC1CCN(S(=O)(=O)c2ccc(Oc3ccc([N+](=O)[O-])cc3)cc2)CC1,–,–,–,72,–,·
CC1CCN(c2ccc(NC(=O)c3ccc([N+](=O)[O-])o3)cc2)CC1,–,–,–,·,87,–
CC(=O)c1sc(=S)n(-c2ccccc2)c1C,–,–,–,–,–,–
Cc1cc(/C=N/Nc2ncnc(N)c2[N+](=O)[O-])c(C)n1-c1ccccc1,–,–,–,55.2,–,–
C[C@@H]1CN([C@H](C)CO)S(=O)(=O)c2ccc(C3=CCCC3)cc2O[C@H]1CN(C)Cc1ccncc1,·,·,·,–,·,–
Cc1ccc(OCCCC(=O)NCc2ccco2)cc1,–,–,–,–,–,–
CCC(=O)Nc1c(C)nn(-c2ccc(C)c(C)c2)c1C,–,·,–,–,–,–
C[C@H](O)C#Cc1cnc2c(c1)C(=O)N([C@H](C)CO)C[C@H](C)[C@@H](CN(C)C(=O)c1ccc(F)cc1)O2,·,·,·,–,·,–
O=C(N/N=C/c1ccc(-c2cccc([N+](=O)[O-])c2)o1)c1ccccc1O,–,–,–,–,–,·
CCOc1ccc(NC(=O)CN(C)C(=O)c2c(C)nn(-c3ccc(F)cc3)c2Cl)cc1OCC,–,–,–,–,83.0,–
O=C(NC(=S)NNC(=O)c1ccccc1O)c1cccnc1,–,–,–,–,124,·
CC(=O)c1sc(NC(=O)c2ccc(Cl)cc2)nc1C,–,–,·,–,·,·
Oc1ccc(C[C@H]2CNC(=S)N2CC2CCCN2C[C@H](Cc2ccc(O)cc2)N2C[C@H](Cc3ccc(O)cc3)N(CC3CCCCCC3)C2=S)cc1 (some centres undefined),–,–,186,–,–,–
COC(=O)CN1C(c2ccc(Cl)cc2)=Nc2ccc(Cl)cc2C1c1ccccc1 (centres undefined),–,–,–,80.3,–,·
COc1cc(/C=C/C(=O)Nc2cccc(S(=O)(=O)N3CCOCC3)c2)ccc1OCC#N,–,–,–,·,77.6,–
COc1cc(CNCc2ccncc2)cc(Br)c1OCc1ccccc1F,–,–,–,67.4,–,–
C[C@H]1CN([C@@H](C)CO)C(=O)Cc2cc(NC(=O)Nc3ccc(F)cc3)ccc2O[C@H]1CN(C)C(=O)NC1CCCCC1,·,·,·,–,·,–
CCOC(=O)c1cc2c(=Cc3ccc(N(C)C)cc3)c3ccccc3n2[n+]1C,40,–,–,–,–,·
SMILES,N-glyco inh,Rtt109 HAT inh,SR-BI DiI-HDL act,Env fusion inh,SR-BI DiI inh,PglD DTNB
COc1cccc(/C=N/NC(=O)c2cc3cc([N+](=O)[O-])ccc3s2)c1O,–,–,–,–,125.5,–
COc1ccccc1C(=O)N1CCN(C(=O)c2oc3ccc(C)cc3c2C)CC1,–,–,–,66,–,–
COc1ccccc1NC(=O)CN1CCN(C(=O)c2ccco2)CC1,–,–,–,·,–,–
O=C(N/N=C/c1cc([N+](=O)[O-])ccc1O)c1cc(-c2ccccc2)nc2ccccc12,–,–,–,–,128.6,·
C[C@H]1CN([C@@H](C)CO)S(=O)(=O)c2ccc(-c3ccccc3)cc2O[C@H]1CN(C)Cc1ccccc1,·,·,·,55[16.7 µM],·,·
COc1cc2ccccc2cc1C(=O)NNC(=O)c1ccccc1O,–,–,–,–,129,–
NC(=O)NCCC1=CCCCC1,–,–,93,–,–,–
COc1ccc(Cl)cc1C(=O)NNC(=S)NC(=O)c1cc(-c2ccccc2)nc2ccccc12,–,–,–,72.7,–,–
CC(C)c1nnc(NC(=O)CCS(=O)(=O)c2nc(-c3cccs3)cc(C(F)(F)F)n2)s1,–,–,–,85.2,–,·
CCOC(=O)N/N=C\c1ccc(-c2cc(Cl)ccc2Cl)o1,–,–,–,–,–,–
CCN(CC)c1ccc(C=NNc2ccc([N+](=O)[O-])cn2)cc1,–,–,–,–,84,–
COc1cccc2sc(=NC(=O)CS(=O)(=O)c3ccc(F)cc3)n(C)c12,–,–,–,–,–,–
O=S(=O)(NCC[C@H]1CC[C@H](NS(=O)(=O)c2ccccc2Cl)[C@H](CO)O1)c1ccc(Cl)cc1,·,·,·,58[16.7 µM],·,–
CCc1ccc(N(C(=O)Cn2nnc(-c3ccccc3)n2)C(C(=O)NC2CCCCC2)c2ccccn2)cc1 (centres undefined),–,–,–,79.7,–,–
CC1Cc2ccccc2N1C(=O)CSc1nc2c(c(=O)n(C)c(=O)n2C)n1Cc1ccccc1 (centres undefined),–,–,–,55.6,–,–
O=C(N[C@@H]1CC[C@@H](CC(=O)N2CCOCC2)O[C@@H]1CO)c1ccccn1,·,·,·,·,·,–
Cc1ccc(S(=O)(=O)Nc2ccc3c(c2)C(=O)N([C@@H](C)CO)C[C@@H](C)[C@@H](CN(C)Cc2ccc(C(F)(F)F)cc2)OCCCC[C@H](C)O3)cc1,·,·,·,–,·,–
O=C(NNc1c2ccccc2nc2ccccc12)c1ccc(Cl)cc1,–,–,·,–,·,–
